ChEMBL document CHEMBL4725414, “Identification, Structure-Activity Relationship, and Biological Characterization of 2,3,4,5-Tetrahydro-1H-pyrido[4,3-b]indoles as a Novel Class of CFTR Potentiators” (J Med Chem, 2020)
The source made the active and inactive calls.

Tests used:
[1] = system: Cystic fibrosis transmembrane conductance regulator (Homo sapiens), P13569 [G551D]; test: Potentiation of human CFTR G551D mutant expressed in rat FRT cells coexpressing HS-YFP assessed as increase in iodide influx at 20 uM pre-incubated for 15 to 30 mins in presence of forskolin by fluorescent method relative to forskolin alone; format: cell-based; conditions: time min 15-30
Chain of Cystic fibrosis transmembrane conductance regulator (Homo sapiens), P13569 [G551D] (P13569 whole entry G551D): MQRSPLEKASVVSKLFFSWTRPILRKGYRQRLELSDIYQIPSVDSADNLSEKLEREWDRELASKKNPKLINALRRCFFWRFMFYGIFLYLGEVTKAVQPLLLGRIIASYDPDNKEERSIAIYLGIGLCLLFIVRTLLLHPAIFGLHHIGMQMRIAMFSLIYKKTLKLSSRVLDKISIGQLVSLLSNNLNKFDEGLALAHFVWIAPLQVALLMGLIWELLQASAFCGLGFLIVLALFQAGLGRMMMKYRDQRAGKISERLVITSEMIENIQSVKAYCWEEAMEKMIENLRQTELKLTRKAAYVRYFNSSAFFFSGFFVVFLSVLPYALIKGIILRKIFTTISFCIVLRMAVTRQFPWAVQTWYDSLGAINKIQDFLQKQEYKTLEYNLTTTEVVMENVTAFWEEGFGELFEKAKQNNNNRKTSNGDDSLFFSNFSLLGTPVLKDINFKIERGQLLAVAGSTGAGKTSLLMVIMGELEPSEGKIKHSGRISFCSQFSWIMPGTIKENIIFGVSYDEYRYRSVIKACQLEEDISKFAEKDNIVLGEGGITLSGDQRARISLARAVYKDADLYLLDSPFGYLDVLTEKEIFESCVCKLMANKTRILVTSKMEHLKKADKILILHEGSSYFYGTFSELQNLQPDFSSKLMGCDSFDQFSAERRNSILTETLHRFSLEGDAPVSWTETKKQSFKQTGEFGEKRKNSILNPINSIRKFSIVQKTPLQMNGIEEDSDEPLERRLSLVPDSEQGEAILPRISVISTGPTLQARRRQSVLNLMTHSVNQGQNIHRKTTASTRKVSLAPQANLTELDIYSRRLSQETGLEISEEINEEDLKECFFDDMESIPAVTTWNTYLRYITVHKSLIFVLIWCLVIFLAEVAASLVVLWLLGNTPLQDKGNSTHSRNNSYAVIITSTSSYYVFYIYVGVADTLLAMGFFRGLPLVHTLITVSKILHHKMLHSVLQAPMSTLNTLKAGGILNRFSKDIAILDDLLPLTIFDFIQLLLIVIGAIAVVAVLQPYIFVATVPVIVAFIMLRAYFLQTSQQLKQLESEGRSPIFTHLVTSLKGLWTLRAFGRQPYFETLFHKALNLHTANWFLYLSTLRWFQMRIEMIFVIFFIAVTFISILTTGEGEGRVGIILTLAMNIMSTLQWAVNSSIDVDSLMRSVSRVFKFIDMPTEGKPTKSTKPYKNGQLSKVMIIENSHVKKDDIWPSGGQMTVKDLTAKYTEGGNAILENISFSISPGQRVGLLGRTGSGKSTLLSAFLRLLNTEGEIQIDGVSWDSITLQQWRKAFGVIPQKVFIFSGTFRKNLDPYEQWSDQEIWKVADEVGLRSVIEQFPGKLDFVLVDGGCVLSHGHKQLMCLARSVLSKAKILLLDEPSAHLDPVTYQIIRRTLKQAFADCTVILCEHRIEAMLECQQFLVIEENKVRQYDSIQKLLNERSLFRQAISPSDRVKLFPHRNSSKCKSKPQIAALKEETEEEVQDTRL
How it was run: (§1)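 HS-YFP iodide influx assay in FRT cells (F508del cells rescued 24 h at 32 °C; G551D cells not); 25 min with forskolin plus compound at fixed concentrations, then I⁻ injection (final 100 mM); quenching rate from linear fit of final 10 s of a 14 s reading; three concentrations tested on G551D cells; n = 9.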

[2] = system: Cystic fibrosis transmembrane conductance regulator (Homo sapiens), P13569 [G551D]; test: Potentiation of human CFTR G551D mutant expressed in rat FRT cells coexpressing HS-YFP assessed as increase in iodide influx at 5 uM pre-incubated for 15 to 30 mins in presence of forskolin by fluorescent method relative to forskolin alone; format: cell-based; conditions: filed as activator, time min 15-30; how it was run: as §1
[3] = system: Cystic fibrosis transmembrane conductance regulator (Homo sapiens), P13569 [F508del]; test: Potentiation of human CFTR F508 deletion mutant expressed in rat FRT cells coexpressing HS-YFP assessed as increase in iodide influx at 1 uM pre-incubated for 15 to 30 mins in presence of forskolin by fluorescent method relative to forskolin alone; format: cell-based; conditions: filed as activator, time min 15-30; how it was run: as §1
Chain of Cystic fibrosis transmembrane conductance regulator (Homo sapiens), P13569 [F508del] (P13569 as listed by the source): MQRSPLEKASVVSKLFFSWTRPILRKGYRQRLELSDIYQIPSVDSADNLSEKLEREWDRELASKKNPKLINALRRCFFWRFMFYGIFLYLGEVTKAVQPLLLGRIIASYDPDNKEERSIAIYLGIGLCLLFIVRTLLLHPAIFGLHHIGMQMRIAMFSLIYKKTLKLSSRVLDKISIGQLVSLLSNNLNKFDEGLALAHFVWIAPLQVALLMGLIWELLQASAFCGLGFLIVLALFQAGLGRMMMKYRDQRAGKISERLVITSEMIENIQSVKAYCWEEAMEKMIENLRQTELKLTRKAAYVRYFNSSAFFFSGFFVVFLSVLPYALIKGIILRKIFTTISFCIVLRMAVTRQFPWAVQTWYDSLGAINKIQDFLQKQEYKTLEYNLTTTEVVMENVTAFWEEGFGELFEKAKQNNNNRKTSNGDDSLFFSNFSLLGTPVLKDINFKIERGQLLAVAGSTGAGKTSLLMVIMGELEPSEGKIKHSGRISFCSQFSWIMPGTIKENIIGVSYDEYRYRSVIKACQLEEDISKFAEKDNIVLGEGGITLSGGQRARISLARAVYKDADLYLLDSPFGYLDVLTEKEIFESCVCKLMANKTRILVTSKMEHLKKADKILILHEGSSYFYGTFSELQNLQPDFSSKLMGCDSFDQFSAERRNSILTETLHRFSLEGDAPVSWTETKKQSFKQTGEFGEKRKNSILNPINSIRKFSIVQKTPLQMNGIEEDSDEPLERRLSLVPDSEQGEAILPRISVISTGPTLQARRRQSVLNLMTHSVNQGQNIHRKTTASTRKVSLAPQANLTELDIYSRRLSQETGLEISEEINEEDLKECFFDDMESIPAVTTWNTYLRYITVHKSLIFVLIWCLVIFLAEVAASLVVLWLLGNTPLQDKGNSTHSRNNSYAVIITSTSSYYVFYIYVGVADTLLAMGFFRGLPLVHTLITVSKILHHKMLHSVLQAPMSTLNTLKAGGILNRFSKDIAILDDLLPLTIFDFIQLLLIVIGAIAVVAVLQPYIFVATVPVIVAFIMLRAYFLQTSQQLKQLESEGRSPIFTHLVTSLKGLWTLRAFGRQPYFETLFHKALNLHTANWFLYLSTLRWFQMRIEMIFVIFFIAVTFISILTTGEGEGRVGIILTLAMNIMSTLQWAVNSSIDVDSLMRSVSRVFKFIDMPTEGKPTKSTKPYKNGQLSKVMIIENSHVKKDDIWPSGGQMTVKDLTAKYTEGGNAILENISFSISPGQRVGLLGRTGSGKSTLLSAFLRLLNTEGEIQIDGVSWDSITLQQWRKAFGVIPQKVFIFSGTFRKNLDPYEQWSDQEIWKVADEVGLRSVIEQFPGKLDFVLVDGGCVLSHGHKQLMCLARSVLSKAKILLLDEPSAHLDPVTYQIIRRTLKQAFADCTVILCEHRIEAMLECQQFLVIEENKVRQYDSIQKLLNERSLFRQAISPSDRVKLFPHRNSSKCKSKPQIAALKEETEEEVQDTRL

[4] = biological target: T1, Cystic fibrosis transmembrane conductance regulator (Homo sapiens, UniProt P13569); test: Potentiation of CFTR in primary human bronchial epithelial cells assessed as stimulation of CFTR-mediated chloride current at 100 uM in presence of CPT-cAMP by short-circuit current method; conditions: dose 1.0 µM, in the assay text read “at 1 uM” for “at 100 uM”
How it was run: (§2)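 Non-CF primary HBE cells on porous inserts, differentiated at air–liquid interface 2–3 weeks; Ussing chamber short-circuit current. Amiloride added to block ENaC; cells stimulated with submaximal CPT-cAMP, then increasing potentiator concentrations or potentiator then CPT-cAMP 5 μM and 100 μM; total CFTR current defined by CFTR inhibitor-172; n = 9 (three experiments × three replicates).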
Target sequence in this assay (P13569 whole entry, looked up): as the sequence (P13569 whole entry G551D) above, with D551G counted along it

[5] = system: Cystic fibrosis transmembrane conductance regulator (Homo sapiens), P13569 [F508del]; test: Effect on processing/trafficking of CFTR F508 deletion mutant in primary HBE cells from F508del/F508del CF patient at 0.5 uM incubated for 24 hrs in presence of CFTR corrector ARN23765 by TEER/PD assay; format: cell-based
How it was run: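 Differentiated F508del/F508del primary bronchial epithelia grown at air–liquid interface 2–3 weeks; treated 24 h at 37 °C, 5% CO2 in culture medium with vehicle, corrector ARN23765 (10 nM) alone, or ARN23765 plus test compound (0.5 μM); TEER and PD measured, equivalent short-circuit current calculated; n = 9 (three experiments × three biological replicates).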

[6] = system: Cystic fibrosis transmembrane conductance regulator (Homo sapiens), P13569 [F508del]; test: Potentiation of human CFTR F508 deletion mutant expressed in CFBE41o cells coexpressing HS-YFP assessed as increase in CFTR-dependent iodide influx at 0.256 to 10 uM pre-incubated for 15 to 30 mins in presence of forskolin by fluorescent method relative to forskolin alone; conditions: filed as activator, dose microM 0.256-10, time min 15-30
[7] = system: Cystic fibrosis transmembrane conductance regulator (Homo sapiens), P13569 [F508del]; test: Potentiation of human CFTR F508 deletion mutant expressed in rat FRT cells coexpressing HS-YFP assessed as increase in iodide influx at 5 uM pre-incubated for 15 to 30 mins in presence of forskolin by fluorescent method relative to forskolin alone; format: cell-based; conditions: filed as activator, time min 15-30
How it was run: (§3)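 Cells plated 50,000/well, assayed next day; F508del FRT cells first held 24 h at 32 °C to rescue trafficking. Washed in PBS, incubated 25 min with forskolin (20 μM) plus compound, then I⁻ solution injected (final 100 mM). YFP fluorescence (ex 500, em 535 nm) read for 14 s; initial slope from linear fit of final 10 s; dose–response, n = 9.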

[8] = system: Cystic fibrosis transmembrane conductance regulator (Homo sapiens), P13569 [G551D]; test: Potentiation of human CFTR G551D mutant expressed in rat FRT cells coexpressing HS-YFP assessed as increase in iodide influx at 1.56 to 50 uM pre-incubated for 15 to 30 mins in presence of forskolin by fluorescent method relative to forskolin alone; format: cell-based; conditions: filed as activator, dose microM 1.56-50, time min 15-30; how it was run: as §3
[9] = system: Cystic fibrosis transmembrane conductance regulator (Homo sapiens), P13569 [F508del]; test: Potentiation of human CFTR F508 deletion mutant expressed in rat FRT cells coexpressing HS-YFP assessed as increase in iodide influx at […] to 10 uM pre-incubated for 15 to 30 mins in presence of forskolin by fluorescent method relative to forskolin alone; format: cell-based; conditions: filed as activator, dose microM 0.256-10, time min 15-30; how it was run: as §3
[10] = biological target: T1, Cystic fibrosis transmembrane conductance regulator; test: Potentiation of CFTR in primary human bronchial epithelial cells assessed as stimulation of CFTR-mediated chloride current at 30 to […] uM in presence of CPT-cAMP by short-circuit current method; conditions: filed as activator, dose microM 30-50; how it was run: as §2
Target sequence in this assay (P13569 whole entry, looked up): as the sequence (P13569 whole entry G551D) above, with D551G counted along it

[11] = biological target: T1, Cystic fibrosis transmembrane conductance regulator; test: Potentiation of CFTR in primary human bronchial epithelial cells assessed as stimulation of CFTR-mediated chloride current at 0.5 to 5 uM in presence of CPT-cAMP and CFTR inhibitor-172 by short-circuit current method; conditions: dose microM 0.5-5; how it was run: as §2
Target sequence in this assay (P13569 whole entry, looked up): as the sequence (P13569 whole entry G551D) above, with D551G counted along it

[12] = system: Cystic fibrosis transmembrane conductance regulator (Homo sapiens), P13569 [F508del]; test: Potentiation of human CFTR F508 deletion mutant expressed in rat FRT cells coexpressing HS-YFP assessed as increase in iodide influx pre-incubated for 15 to 30 mins in presence of forskolin by fluorescent method relative to forskolin alone; format: cell-based; conditions: time min 15-30
How it was run: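 Primary HTS: F508del-CFTR/HS-YFP FRT cells, rescued 24 h at 32 °C, were treated acutely (15–30 min) with single compound at 5 μM plus forskolin 10 μM, screened in duplicate. The HS-YFP quenching rate from iodide influx was expressed relative to forskolin-alone wells. Forskolin plus VX-770 1 μM served as positive control. The average of two rounds was scored, with hit threshold >185%.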

[13] = biological target: T1, Cystic fibrosis transmembrane conductance regulator; test: Potentiation of human CFTR F508 deletion mutant expressed in rat FRT cells coexpressing HS-YFP assessed as increase in iodide influx pre-incubated for 15 to 30 mins in presence of forskolin by fluorescent method; format: cell-based
Target sequence in this assay (P13569 as listed by the source): as the sequence (P13569 as listed by the source) above

| Activity ([1]; filed as activator) | Activity [6] | Activity [7] | Activity [8] | Activity [9] | Compound | other results |
| --- | --- | --- | --- | --- | --- | --- |
| – | Dose-dependent effect | Active | Active | Active | O=C(c1cnn(-c2ccccc2)c1)N1CCc2[nH]c3ccccc3c2C1 | – |
| – | Dose-dependent effect | Active | Active | Active | COc1ccc2[nH]c3c(c2c1)CN(C(=O)c1cc(C(F)(F)F)[nH]n1)CC3 | Activity [1]: inactive; Activity [10]: Active; Activity [11]: inactive |
| – | Dose-dependent effect | Active | Active | Active | CN(C)c1ccc2cc(C(=O)N3CCc4[nH]c5ccccc5c4C3)[nH]c2c1 | – |
| Active | – | – | – | – | O=C(c1cc(C(F)(F)F)[nH]n1)N1CCc2[nH]c3c(F)cccc3c2C1 | – |

Further lines, the compound ahead of its results:

| Compound | Activity ([1]; filed as activator) | Activity [6] | Activity [7] | Activity [8] | Activity [9] | other results |
| --- | --- | --- | --- | --- | --- | --- |
| CC(C)(C)c1cc(C(C)(C)C)c(NC(=O)c2c[nH]c3ccccc3c2=O)cc1O | Active | – | – | – | – | Activity [2]: Active; Activity [3]: Active |
| Cc1ccc(F)c2[nH]c3c(c12)CN(C(=O)c1cc(C(F)(F)F)[nH]n1)CC3 | Active | – | – | – | – | – |
| Cc1ccc(F)c2[nH]c3c(c12)CN(C(=O)c1cc(C(F)(F)F)[nH]n1)[C@H](C)C3 | Active | – | – | – | – | fold change (FC) [4]: > 2; Activity [5]: inactive |
| COc1cc(F)c2[nH]c3c(c2c1)CN(C(=O)c1cc(C(F)(F)F)[nH]n1)CC3 | Active | – | – | – | – | – |
| Cc1ccc(F)c2[nH]c3c(c12)[C@H]1CC[C@@H](C3)N1C(=O)c1cc(C(F)(F)F)[nH]n1 | – | – | – | – | – | Emax [12]: inactive; EC50 [13]: Not Active |
